# Sampled rows, rich in hits. Any-hit rate of the full collection: about 3.5%.
# MrgX1 antag: antagonists of human MrgX1 receptor, primary screen, HEK293 cells, Fluo-4 calcium flux; B-score at 10 µM; hit rate 1.3% among 310,000; Mas-related G-protein coupled receptor member X1 (Homo sapiens), Q96LB2; BAM8-22 antagonism; active compounds read low;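 active = calcium-response B-score plate-corrected more than 3 library SD below zero, starting fluorescence within 5 deviations, no agonist response on first addition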;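 also: peak minus trough fluorescence over baseline after final BAM8-22 challenge near maximal dose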
# RGS4 act: RGS4 potentiators or activators, primary screen, cell-based, HEK293 M3R inducible RGS4, calcium flux; B-score at 10 µM; hit rate 0.92% among 310,000; carbachol calcium flux Fluo4; active compounds read low; AID 463111, 2010;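 active = B-score of the integrated calcium signal more than 4 SD below the library mean, with starting fluorescence not abnormally high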;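 also: negative B-score means reduced calcium response which marks RGS4 activation or potentiation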
#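 test system = HEK293 cells with stable M3R and inducible RGS4 | schedule = recording 10 s baseline at 1 Hz, 100 s post-agonist | technique = Fluo4-AM (2 µM) calcium-flux fluorescence, kinetic read | measure = Agonist-evoked peak-minus-minimum fluorescence over baseline, integrated ratio, B score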
# MrgX1 agonist: agonists of human MrgX1 receptor, primary screen, HEK293 cells, Fluo-4 calcium flux; B-score at 10 µM; AID 588627, 2011; Mas-related G-protein coupled receptor member X1 (Homo sapiens), Q96LB2; Fluo-4 calcium fluorescence, agonist mode; active compounds read high; hit rate 0.44% among 310,000;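 active = calcium response B-score plate-corrected fluorescence ratio at least 3 library SD, with starting fluorescence B-score inside 5 SD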
#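 Material: MrgX1-expressing HEK293 cells; input: 15,000 cells per well; doses: test compound given as first of three sequential additions; schedule: overnight plating before 1 h dye loading; technique: Fluo-4 NW calcium-flux fluorescence, kinetic read; evaluation: baseline-normalised fluorescence change ratio, B-scored; control set: plate-wise positive and negative controls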
# RGS4 inh: RGS4 inhibitors, primary screen, cell-based, HEK293 M3R inducible RGS4, calcium flux | Regulator of G-protein signaling 4 (Homo sapiens), P49798 | Fluo-4 calcium flux; active compounds read high; triggered by carbachol at its EC20 | B-score at 10 µM | hit rate 0.45% among 310,000;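 active = B-score, a plate-corrected calcium signal, over three deviations above library mean, with baseline fluorescence within five deviations of library mean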;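 also: RGS4 expression induced by doxycycline in cells with stable M3 receptor; B-score is computed from the integrated fluorescence ratio over baseline after carbachol; higher B-score means a larger calcium signal and so more RGS4 inhibition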
# Target sequence (P49798 whole entry, looked up): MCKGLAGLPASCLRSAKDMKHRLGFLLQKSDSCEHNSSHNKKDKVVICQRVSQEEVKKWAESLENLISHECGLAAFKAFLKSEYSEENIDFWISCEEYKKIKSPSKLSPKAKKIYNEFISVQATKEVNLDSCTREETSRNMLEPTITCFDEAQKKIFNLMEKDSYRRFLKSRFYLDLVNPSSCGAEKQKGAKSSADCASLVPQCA
# MrgX1 PAM: positive allosteric modulators of MrgX1, primary screen, HEK293 cells, Fluo-4 calcium flux; FDSS; active compounds read high; B-score at 10 µM; hit rate 0.63% among 310,000; AID 588675, 2011;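 active = plate-corrected calcium response at least 3 library SD above typical, normal starting fluorescence, not activating the receptor alone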;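 also: compound read alongside a low EC10 to EC30 dose of BAM8-22 agonist; peak minus trough fluorescence over baseline measured at the second addition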
# * hit, by the source's call; i = inactive; . = no result shown.
SMILES,MrgX1 antag,RGS4 act,MrgX1 agonist,RGS4 inh,MrgX1 PAM
CCOP(=O)(OCC)C(NC(=O)Nc1ccc(C)c(Cl)c1)c1ccccc1 (configuration not stated),-7.8*,i,i,i,i
CCCCN(C(=O)C1CC(=O)N(Cc2ccc(C)cc2)C1)c1c(N)n(CC(C)C)c(=O)[nH]c1=O (configuration not stated),-7.2*,i,i,i,i
COc1cc2ncc(S(=O)(=O)c3ccccc3)c(N3CCCC(C)C3)c2cc1OC (configuration not stated),i,-7.3*,i,i,i
Cc1ccsc1/C=C/c1ccc2cccc(O)c2n1,-5*,i,i,i,i
O=C1/C(=C/c2cccs2)SC(=S)N1NS(=O)(=O)c1ccccc1,i,i,i,i,i
Cc1nnc(N2C(=O)C(O)=C(C(=O)c3ccco3)C2c2ccc(C(C)(C)C)cc2)s1 (configuration not stated),i,i,27*,i,i
Cc1c(O)c(CN2CCCC2)cc2c1oc(=O)c1ccccc12,i,i,i,i,i
COc1ccc2nc(N3C(=O)/C(=C/c4ccccc4)NC3=S)sc2c1,i,i,i,i,6.8*
Cc1nnc(NC(=O)C23CC4CC(CC(C4)C2)C3)s1,i,i,i,i,i
COc1ccc(N=C2S/C(=C\c3ccc(N4CCOCC4)o3)C(=O)N2CCc2c[nH]c3ccccc23)cc1,-7.1*,i,i,i,i
O=C(Cc1cccs1)NNC(=S)NC(=O)c1ccc(F)c(F)c1,i,i,61*,i,i
N#C/C(=C\c1ccc(Sc2ccccc2)o1)c1nc2ccccc2[nH]1,i,i,i,i,7.6*
CC1(C)Cc2c(sc3c2c(=N)n(Cc2ccco2)c(=O)n3Cc2ccc(F)cc2)CO1,-4.6*,.,i,.,i
COc1ccc(CCNC(=O)CCc2ccc(S(=O)(=O)NC(C)C)cc2)cc1,-5.7*,i,i,i,i
O=C(NC1CCCC1)c1sc(=S)n2c1[nH]c(=O)c1ccccc12,i,i,60*,i,i
Cc1cc(N2CCN(C)CC2)nc2ccc(NC(=O)c3ccc(Br)o3)cc12,i,i,i,i,i
Cc1cccc(C(=O)OC(C)C(=O)Nc2ccc(S(=O)(=O)N3CCCC3)cc2)c1O (configuration not stated),i,-7.3*,i,i,i
COc1ccc(C(CNC(=O)Cc2cccs2)N(C)C)cc1 (configuration not stated),i,i,i,i,i
O=c1[nH]c2ccc(S(=O)(=O)Nc3ccccc3O)cc2[nH]1,i,i,i,i,i
COc1cccc2cc(C(=O)NCCN3CCOCC3)c(=O)oc12,i,i,i,i,i
O=C(NNC(=O)c1cc(-c2ccc(Cl)cc2)nc2ccccc12)c1csc(N2CCOCC2)n1,i,i,i,i,i
CC(=O)NC1=NC(=O)/C(=C/c2cc(C)n(-c3ccc(NC(C)=O)cc3)c2C)S1,-4.5*,i,i,i,i
COc1ccc(CCNC(=O)c2cccc(C(=O)NCCc3ccc(OC)cc3)n2)cc1,-4.8*,i,i,i,i
COc1ccc(NC(=O)CN(C)C(=O)c2cnc(Cl)c(Cl)c2)cc1,i,i,i,i,i
COC(=O)c1[nH]c2ccc(C)cc2c1NC(=O)CN1CCN(c2ccccc2)CC1,i,i,i,i,i
SMILES,MrgX1 antag,RGS4 act,MrgX1 agonist,RGS4 inh,MrgX1 PAM
CCCn1c(NC(=O)CN2C(=O)NC3(CCCCC3)C2=O)nc2ccccc21,i,i,i,i,i
O=C(NCc1ccc2c(c1)OCO2)c1cc([N+](=O)[O-])ccc1N1CCCCC1,i,-7.4*,i,i,i
O=C(O)CCC(=O)NNC(=O)c1ccc(Br)cc1,-9.3*,i,i,i,i
OCCOCCN1CCN(C2=Nc3ccccc3Sc3ccccc32)CC1,i,i,i,i,i
CC(=O)Nc1ccc(Nc2nc(C(F)(F)F)nc3c2nnn3Cc2ccccc2Cl)cc1,i,i,i,i,i
CCCC[n+]1c(-c2ccc(Cl)cc2Cl)csc1Nc1ccccc1,i,i,i,i,i

# Assay outcomes from PubChem.
